Reference: ChEMBL document CHEMBL3108706, “Design, synthesis, and biological activity of novel dicoumarol glucagon-like peptide 1 conjugates” (J Med Chem, 2013)
pEC50: −log10 of the molar value. Active and inactive are the calls of the source. No cut-off for these calls is given here.

Assays:
[1] = Mean residence time in Sprague-Dawley rat at 15 nmol/kg, sc by LC-MS/MS analysis; type: ADME, organism-based; conditions: in vivo
[2] = molecular target: Glucagon-like peptide 1 receptor (Homo sapiens, UniProt P43220); assay: Activation of human GLP-1 receptor overexpressed in HEK293 cells assessed as cAMP accumulation after 20 mins by HTRF assay; type: functional, cell-based
Rattus norvegicus [3] = assay: Anticoagulant activity in Sprague-Dawley rat assessed as activated […] time at 150 nmol/kg, iv administered for 6 days measured on day 7 by coagulometric analysis (reference value: 26.5 +/- 0.81 secs); type: functional
[4] = Elimination half life in Sprague-Dawley rat at 15 nmol/kg, sc by LC-MS/MS analysis; type: ADME, organism-based; conditions: in vivo, read-out: beta t1/2 (converted)
Rattus norvegicus [5] = assay: Antidiabetic activity in Sprague-Dawley rat assessed as reduction of plasma glucose level at 25 nmol/kg, ip administered 0.5 hrs prior to glucose challenge measured at 15 to 60 mins by OGTT; type: functional, organism-based
Mus musculus [6] = assay: Antidiabetic activity in C57BL/6J-m+/+Leprdb (db/db) mouse assessed as reduction of blood glucose level at 25 nmol/kg, ip qd administered for 49 days followed by glucose challenge on day 52 measured after 120 mins post glucose challenge by IPGTT; type: functional, organism-based
Summary of the method: (§1)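 Mice from the 49-day once-daily ip dosing study (db/db, n = 8/group) were tested by IPGTT on day 0 and day 52, 3 days after the last dose. They were fasted 18 h, challenged ip with 1 g/kg glucose, and tail-vein glucose was read with a meter at 0, 15, 30, 45, 60, 90 and 120 min.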

Mus musculus [7] = assay: Antidiabetic activity in C57BL/6J-m+/+Leprdb (db/db) mouse assessed as reduction of blood glucose level at 50 nmol/kg, ip qd administered for 49 days followed by glucose challenge on day 52 measured after 120 mins post glucose challenge by IPGTT; type: functional, organism-based; summary of the method: as §1
Rattus norvegicus [8] = assay: Anticoagulant activity in Sprague-Dawley rat assessed as prothombin time at 150 nmol/kg, iv administered for 6 days measured on day 7 by coagulometric analysis (reference value: 13.5 +/- 0.32 secs); type: functional
Mus musculus [9] = assay: Antidiabetic activity in ip dosed C57BL/6J-m+/+Leprdb (db/db) mouse assessed as suppression of body weight gain administered as qd measured over 7 weeks of drug treatment; type: functional, organism-based
Summary of the method: (§2)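 Male and female db/db mice (6 weeks, n = 8/group) were matched on HbA1c and given ip injections once daily for 49 days (25 or 50 nmol/kg; comparator 25 nmol/kg; saline controls). Wild-type C57BL/6 littermates served for normalization. HbA1c was measured weekly and body weight daily.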

Mus musculus [10] = assay: Antidiabetic activity in C57BL/6J-m+/+Leprdb (db/db) mouse assessed as reduction of blood glucose AUC (0 to 48 hrs) at 25 nmol/kg, ip administered for 0.5 hrs; type: functional, organism-based
Summary of the method: (§3)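 Non-fasted male db/db mice (7 weeks, free access to food and water) got a single ip injection (25 or 150 nmol/kg) or saline. Mean ± SD, n = 6.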

Rattus norvegicus [11] = assay: Antidiabetic activity in Sprague-Dawley rat assessed as increase of plasma insulin level at 25 nmol/kg, ip administered 0.5 hrs prior to glucose challenge measured for 120 mins by ELISA; type: functional, organism-based
Summary of the method: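 SD rats (200−250 g, n = 6/group) were fasted 12 h and given compound ip (25 nmol/kg) or saline 0.5 h before oral glucose (10 g/kg). Tail-vein blood glucose was read with a meter at −30, 0, 15, 30, 45, 60, 90, 120 and 180 min. Insulin was measured by rat insulin ELISA. Mean ± SD.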

Mus musculus [12] = assay: Antidiabetic activity in C57BL/6J-m+/+Leprdb (db/db) mouse assessed as reduction of HbA1c level at 25 to 50 nmol/kg, ip qd measured over 7 weeks of drug treatment; type: functional, organism-based; summary of the method: as §2
Rattus norvegicus [13] = assay: Antidiabetic activity in Sprague-Dawley rat assessed as increase of plasma insulin level at 25 nmol/kg, ip administered 0.5 hrs prior to glucose challenge measured at 15 mins by ELISA; type: functional
Mus musculus [14] = assay: Hypoglycemic activity in C57BL/6J-m+/+Leprdb (db/db) mouse assessed as reduction of plasma glucose level at 25 nmol/kg, ip administered 0.5 hrs prior to glucose challenge measured after 18 to 21 hrs by IPGTT (reference value: >30 mM); type: functional
Mus musculus [15] = assay: Hypoglycemic activity in C57BL/6J-m+/+Leprdb (db/db) mouse assessed as reduction of plasma glucose level at 25 nmol/kg, ip administered 0.5 hrs prior to glucose challenge measured at 21.5 hrs by IPGTT (reference value: >30 mM); type: functional
albumin = albumin (Homo sapiens, UniProt P02768); assay: Binding affinity to human serum albumin at 100 ug/mL after 3 hrs relative to control; type: ADME; conditions: read-out: PB (converted)
Summary of the method: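 Peptide at 100 μg/mL in PBS (50 μL) was incubated with HSA-conjugated Sepharose resin for 3 h at 25 °C, then centrifuged (1000 rpm, 10 min). Unbound peptide in the supernatant was quantified by micro BCA assay. Nonspecific adsorption was corrected with NHS-inactivated, albumin-free resin.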

Rattus norvegicus [16] = assay: Anticoagulant activity in Sprague-Dawley rat assessed as thombin time at 25 nmol/kg, iv administered for 6 days measured on day 7 by coagulometric analysis (reference value: 19.38 +/- 0.72 secs); type: functional
Mus musculus [17] = assay: Hypoglycemic activity in C57BL/6J-m+/+Leprdb (db/db) mouse assessed as time required to reduce plasma glucose level below 8.35 mM at 25 nmol/kg, ip administered for 0.5 hrs; type: functional; summary of the method: as §3
Rattus norvegicus [18] = assay: Anticoagulant activity in Sprague-Dawley rat assessed as prothombin time at 25 nmol/kg, iv administered for 6 days measured on day 7 by coagulometric analysis (reference value: 13.5 +/- 0.32 secs); type: functional
Mus musculus [19] = assay: Hypoglycemic activity in C57BL/6J-m+/+Leprdb (db/db) mouse assessed as reduction of plasma glucose level at 25 nmol/kg, ip administered 0.5 hrs prior to glucose challenge measured up to 17 hrs by IPGTT (reference value: >30 mM); type: functional
[20] = Cmax in Sprague-Dawley rat at 15 nmol/kg, sc by LC-MS/MS analysis; type: ADME, organism-based; parameters: dose 15 nmol/kg, route subcutaneous; conditions: in vivo
Rattus norvegicus [21] = assay: Anticoagulant activity in Sprague-Dawley rat assessed as activated […] time at 25 nmol/kg, iv administered for 6 days measured on day 7 by coagulometric analysis (reference value: 26.5 +/- 0.81 secs); type: functional
Rattus norvegicus [22] = assay: Antidiabetic activity in Sprague-Dawley rat assessed as increase of plasma insulin level at 25 nmol/kg, ip administered 0.5 hrs prior to glucose challenge measured at 45 mins by ELISA; type: functional
Mus musculus [23] = assay: Hypoglycemic activity in C57BL/6J-m+/+Leprdb (db/db) mouse assessed as time required to reduce plasma glucose level below 8.35 mM at 150 nmol/kg, ip administered for 0.5 hrs; type: functional
Summary of the method: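 Non-fasted male db/db mice (7 weeks, free access to food and water) got a single ip injection (25 or 150 nmol/kg) or saline. Glucose AUC0−48h and the time for glucose to return below 8.35 mM were derived. Mean ± SD, n = 6.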

Mus musculus [24] = assay: Hypoglycemic activity in C57BL/6J-m+/+Leprdb (db/db) mouse assessed as reduction of plasma glucose level at 25 nmol/kg, ip administered 0.5 hrs prior to glucose challenge measured at 21.5 to 24 hrs by IPGTT; type: functional, organism-based
[25] = Half life in Sprague-Dawley rat plasma at 1000 ng/mL by LC-MS/MS analysis; type: ADME, cell-free
Rattus norvegicus [26] = assay: AUC (0 to infinity) in Sprague-Dawley rat at 15 nmol/kg, sc by LC-MS/MS analysis; type: ADME, organism-based, Plasma; parameters: dose 15 nmol/kg, route subcutaneous, time infinity; conditions: in vivo
Mus musculus [27] = assay: Antidiabetic activity in C57BL/6J-m+/+Leprdb (db/db) mouse assessed as reduction of blood glucose level at 25 nmol/kg, ip qd administered for 49 days followed by glucose challenge on day 52 measured up to 90 mins post glucose challenge by IPGTT; type: functional, organism-based; summary of the method: as §1
Rattus norvegicus [28] = assay: Antidiabetic activity in Sprague-Dawley rat assessed as reduction of plasma glucose level at 25 nmol/kg, ip administered 0.5 hrs prior to glucose challenge by OGTT (reference value: 13.32 +/- 1.84 mM); type: functional
[29] = Tmax in Sprague-Dawley rat at 15 nmol/kg, sc by LC-MS/MS analysis; type: ADME, organism-based; conditions: in vivo
Rattus norvegicus [30] = assay: Anticoagulant activity in Sprague-Dawley rat assessed as thombin time at 150 nmol/kg, iv administered for 6 days measured on day 7 by coagulometric analysis (reference value: 19.38 +/- 0.72 secs); type: functional
Mus musculus [31] = assay: Antidiabetic activity in C57BL/6J-m+/+Leprdb (db/db) mouse assessed as reduction of blood glucose level at 50 nmol/kg, ip qd administered for 49 days followed by glucose challenge on day 52 measured up to 90 mins post glucose challenge by IPGTT; type: functional, organism-based; summary of the method: as §1
Rattus norvegicus [32] = assay: Anticoagulant activity in Sprague-Dawley rat assessed as thombin time at 1 umol/kg, iv administered for 6 days measured on day 7 by coagulometric analysis (reference value: 19.38 +/- 0.72 secs); type: functional
Rattus norvegicus [33] = assay: Anticoagulant activity in Sprague-Dawley rat assessed as prothombin time at 1 umol/kg, iv administered for 6 days measured on day 7 by coagulometric analysis (reference value: 13.5 +/- 0.32 secs); type: functional
Rattus norvegicus [34] = assay: Anticoagulant activity in Sprague-Dawley rat assessed as activated […] time at 1 umol/kg, iv administered for 6 days measured on day 7 by coagulometric analysis (reference value: 26.5 +/- 0.81 secs); type: functional

Chain of albumin (P02768 whole entry): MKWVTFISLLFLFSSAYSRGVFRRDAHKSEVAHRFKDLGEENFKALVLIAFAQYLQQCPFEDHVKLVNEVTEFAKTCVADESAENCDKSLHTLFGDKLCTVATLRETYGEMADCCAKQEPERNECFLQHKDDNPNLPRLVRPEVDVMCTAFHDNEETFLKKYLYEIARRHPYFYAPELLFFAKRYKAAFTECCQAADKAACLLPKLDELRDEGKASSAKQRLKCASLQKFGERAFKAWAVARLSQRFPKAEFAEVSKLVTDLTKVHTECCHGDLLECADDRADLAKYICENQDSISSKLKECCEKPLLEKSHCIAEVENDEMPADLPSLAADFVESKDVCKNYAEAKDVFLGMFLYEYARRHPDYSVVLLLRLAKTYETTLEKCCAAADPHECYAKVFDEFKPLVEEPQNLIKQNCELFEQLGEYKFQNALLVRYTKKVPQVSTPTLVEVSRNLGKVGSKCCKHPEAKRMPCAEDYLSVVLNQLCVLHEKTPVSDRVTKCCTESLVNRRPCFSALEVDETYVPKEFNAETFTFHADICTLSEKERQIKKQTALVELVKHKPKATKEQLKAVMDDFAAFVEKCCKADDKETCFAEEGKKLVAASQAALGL
Chain of Glucagon-like peptide 1 receptor (P43220 whole entry): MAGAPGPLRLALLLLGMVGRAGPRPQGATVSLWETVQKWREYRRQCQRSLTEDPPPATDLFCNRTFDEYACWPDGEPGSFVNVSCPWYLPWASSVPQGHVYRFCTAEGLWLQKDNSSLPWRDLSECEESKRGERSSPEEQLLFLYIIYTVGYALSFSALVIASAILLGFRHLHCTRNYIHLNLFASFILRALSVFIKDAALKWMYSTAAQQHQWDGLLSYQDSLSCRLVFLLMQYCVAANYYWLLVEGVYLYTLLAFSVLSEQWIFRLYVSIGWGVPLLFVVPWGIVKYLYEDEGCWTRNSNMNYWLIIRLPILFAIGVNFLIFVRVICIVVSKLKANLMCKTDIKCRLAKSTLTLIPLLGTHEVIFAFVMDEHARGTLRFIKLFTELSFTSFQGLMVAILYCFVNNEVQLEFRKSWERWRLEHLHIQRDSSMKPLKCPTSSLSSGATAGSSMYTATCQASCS

CC[C@H](C)[C@H](NC(=O)[C@H](Cc1ccccc1)NC(=O)[C@H](CCC(=O)O)NC(=O)[C@H](CCCCN)NC(=O)[C@H](C)NC(=O)[C@H](C)NC(=O)[C@H](CCC(N)=O)NC(=O)CNC(=O)[C@H](CCC(=O)O)NC(=O)[C@H](CC(C)C)NC(=O)[C@H](Cc1ccc(O)cc1)NC(=O)[C@H](CO)NC(=O)[C@H](CSC1CC(=O)N(CCCCCCCCCCCC(=O)Nc2ccc(C(c3c(O)c4ccccc4oc3=O)c3c(O)c4ccccc4oc3=O)cc2)C1=O)NC(=O)[C@@H](NC(=O)[C@H](CC(=O)O)NC(=O)[C@H](CO)NC(=O)[C@@H](NC(=O)[C@H](Cc1ccccc1)NC(=O)[C@@H](NC(=O)CNC(=O)[C@H](CCC(=O)O)NC(=O)CNC(=O)[C@@H](N)Cc1cnc[nH]1)[C@@H](C)O)[C@@H](C)O)C(C)C)C(=O)N[C@@H](C)C(=O)N[C@@H](Cc1c[nH]c2ccccc12)C(=O)N[C@@H](CC(C)C)C(=O)N[C@H](C(=O)N[C@@H](CCCCN)C(=O)NCC(=O)N[C@@H](CCCNC(=N)N)C(N)=O)C(C)C (stereo not given in full)
MRT [1]: 33.8 h
pEC50 [2]: 10.43
APTT (Rattus norvegicus [3]): 26.38 s
half-life [4]: 22.1 h
Activity (Rattus norvegicus [5]): Active
Activity (Mus musculus [6]): inactive
Activity (Mus musculus [7]): inactive
PT (Rattus norvegicus [8]): 13.55 s
Activity (Mus musculus [9]): Dose-dependent effect
Activity (Mus musculus [10]): Active
Activity (Rattus norvegicus [11]): Active
Activity (Mus musculus [12]): Active
Activity (Rattus norvegicus [13]): 1274.72 pM
Activity (Mus musculus [14]): <16 mM
Activity (Mus musculus [15]): 13.8 mM
fraction unbound at 3 h, 100 ug/mL (albumin): 0.036
TT (Rattus norvegicus [16]): 19.63 s
Time (Mus musculus [17]): 24.7 h
PT (Rattus norvegicus [18]): 13.39 s
Activity (Mus musculus [19]): <12 mM
Cmax [20]: 880 ng/mL
APTT (Rattus norvegicus [21]): 26.39 s
Activity (Rattus norvegicus [22]): 582.08 pM
Time (Mus musculus [23]): 35.8 h
Activity (Mus musculus [24]): Active
half-life at 1000 ng/mL [25]: 67.9 h
AUC (Rattus norvegicus [26]): 40600 ng·h/mL
Activity (Mus musculus [27]): Active
Activity (Rattus norvegicus [28]): 6.9 mM
Tmax [29]: 1.82 h
TT (Rattus norvegicus [30]): 19.49 s
Activity (Mus musculus [31]): Active

O=c1oc2ccccc2c(O)c1Cc1c(O)c2ccccc2oc1=O [DICUMAROL]
TT (Rattus norvegicus [32]): 36.85 s
PT (Rattus norvegicus [33]): 25.22 s
APTT (Rattus norvegicus [34]): 56.36 s
